Laboratory results reported in ChEMBL document CHEMBL4814044, “Design and synthesis, biological evaluation of bis-(1,2,3- and 1,2,4)-triazole derivatives as potential antimicrobial and antifungal agents” (2021).
Calls of active or inactive are those of the source. No cut-off for these calls is given here.

Assays:
Assay type in all cases: functional
Staphylococcus aureus = experiment: Antibacterial activity against Staphylococcus aureus MTCC 96 assessed as bacterial growth inhibition by microdilution method
Method in brief: (§1)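 Broth microdilution against Gram-positive and Gram-negative strains. The endpoint is the minimal inhibitory concentration, in µg/ml.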

Bacillus subtilis = experiment: Antibacterial activity against Bacillus subtilis MTCC 441 assessed as bacterial growth inhibition by microdilution method; method in brief: as §1
Pseudomonas aeruginosa = experiment: Antibacterial activity against Pseudomonas aeruginosa MTCC 424 assessed as bacterial growth inhibition by microdilution method; method in brief: as §1
Escherichia coli = experiment: Antibacterial activity against Escherichia coli MTCC 443 assessed as bacterial growth inhibition by microdilution method; method in brief: as §1
Aspergillus niger [1] = experiment: Antifungal activity against Aspergillus niger MTCC 404 assessed as zone of inhibition at 16 uM incubated for 2 days by cross streak plate method; settings: MTCC 404, 48 h, time 2 day, read-out: IZ
Method in brief: (§2)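 Fungal strain (A. niger MTCC 404 or S. cerevisiae MTCC 1344) was incubated with the compound for 2 days at 37 °C. Growth inhibition was then assessed by the cross streak plate method.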

Aspergillus niger [2] = experiment: Antifungal activity against Aspergillus niger MTCC 404 assessed as zone of inhibition at 24 uM incubated for 2 days by cross streak plate method; settings: MTCC 404, 48 h, time 2 day, read-out: IZ; method in brief: as §2
Aspergillus niger [3] = experiment: Antifungal activity against Aspergillus niger MTCC 404 assessed as zone of inhibition at 32.1 uM incubated for 2 days by cross streak plate method; settings: MTCC 404, 48 h, time 2 day, read-out: IZ; method in brief: as §2
Saccharomyces cerevisiae [4] = experiment: Antifungal activity against Saccharomyces cerevisiae MTCC 1344 assessed as zone of inhibition at 16 uM incubated for 2 days by cross streak plate method; settings: MTCC 1344, 48 h, time 2 day, read-out: IZ; method in brief: as §2
Saccharomyces cerevisiae [5] = experiment: Antifungal activity against Saccharomyces cerevisiae MTCC 1344 assessed as zone of inhibition at 24 uM incubated for 2 days by cross streak plate method; settings: MTCC 1344, 48 h, time 2 day, read-out: IZ; method in brief: as §2
Saccharomyces cerevisiae [6] = experiment: Antifungal activity against Saccharomyces cerevisiae MTCC 1344 assessed as zone of inhibition at 32.1 uM incubated for 2 days by cross streak plate method; settings: MTCC 1344, 48 h, time 2 day, read-out: IZ
Method in brief: (§3)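 S. cerevisiae MTCC 1344 cultures were incubated for 2 days at 37 °C and then tested by the cross streak plate method.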

[7] = Antioxidant activity assessed as DPPH radical scavenging activity
Aspergillus niger [8] = experiment: Antifungal activity against Aspergillus niger MTCC 404 assessed as zone of inhibition at 17.2 uM incubated for 2 days by cross streak plate method; settings: MTCC 404, 48 h, time 2 day, read-out: IZ; method in brief: as §2
Aspergillus niger [9] = experiment: Antifungal activity against Aspergillus niger MTCC 404 assessed as zone of inhibition at 25.9 uM incubated for 2 days by cross streak plate method; settings: MTCC 404, 48 h, time 2 day, read-out: IZ; method in brief: as §2
Aspergillus niger [10] = experiment: Antifungal activity against Aspergillus niger MTCC 404 assessed as zone of inhibition at 34.5 uM incubated for 2 days by cross streak plate method; settings: MTCC 404, 48 h, time 2 day, read-out: IZ; method in brief: as §2
Saccharomyces cerevisiae [11] = experiment: Antifungal activity against Saccharomyces cerevisiae MTCC 1344 assessed as zone of inhibition at 17.2 uM incubated for 2 days by cross streak plate method; settings: MTCC 1344, 48 h, time 2 day, read-out: IZ; method in brief: as §2
Saccharomyces cerevisiae [12] = experiment: Antifungal activity against Saccharomyces cerevisiae MTCC 1344 assessed as zone of inhibition at 25.9 uM incubated for 2 days by cross streak plate method; settings: MTCC 1344, 48 h, time 2 day, read-out: IZ; method in brief: as §2
Saccharomyces cerevisiae [13] = experiment: Antifungal activity against Saccharomyces cerevisiae MTCC 1344 assessed as zone of inhibition at 34.5 uM incubated for 2 days by cross streak plate method; settings: MTCC 1344, 48 h, time 2 day, read-out: IZ; method in brief: as §3
Aspergillus niger [14] = experiment: Antifungal activity against Aspergillus niger MTCC 404 assessed as zone of inhibition at 15.6 uM incubated for 2 days by cross streak plate method; settings: MTCC 404, 48 h, time 2 day, read-out: IZ; method in brief: as §2
Aspergillus niger [15] = experiment: Antifungal activity against Aspergillus niger MTCC 404 assessed as zone of inhibition at 23.4 uM incubated for 2 days by cross streak plate method; settings: MTCC 404, 48 h, time 2 day, read-out: IZ; method in brief: as §2
Aspergillus niger [16] = experiment: Antifungal activity against Aspergillus niger MTCC 404 assessed as zone of inhibition at 31.2 uM incubated for 2 days by cross streak plate method; settings: MTCC 404, 48 h, time 2 day, read-out: IZ; method in brief: as §2
Saccharomyces cerevisiae [17] = experiment: Antifungal activity against Saccharomyces cerevisiae MTCC 1344 assessed as zone of inhibition at 15.6 uM incubated for 2 days by cross streak plate method; settings: MTCC 1344, 48 h, time 2 day, read-out: IZ; method in brief: as §2
Saccharomyces cerevisiae [18] = experiment: Antifungal activity against Saccharomyces cerevisiae MTCC 1344 assessed as zone of inhibition at 23.4 uM incubated for 2 days by cross streak plate method; settings: MTCC 1344, 48 h, time 2 day, read-out: IZ; method in brief: as §2
Saccharomyces cerevisiae [19] = experiment: Antifungal activity against Saccharomyces cerevisiae MTCC 1344 assessed as zone of inhibition at 31.2 uM incubated for 2 days by cross streak plate method; settings: MTCC 1344, 48 h, time 2 day, read-out: IZ; method in brief: as §2

O=C(CSc1nnc(-c2ccccc2OCc2cn(-c3ccccc3)nn2)n1-c1ccccc1)c1ccc(Br)cc1
MIC (Staphylococcus aureus): 7.9 µg/mL
MIC (Bacillus subtilis): 4.1 µg/mL
MIC (Pseudomonas aeruginosa): 7.5 µg/mL
MIC (Escherichia coli): 10 µg/mL
zone of inhibition at 16 µM (Aspergillus niger [1]): 1.5 mm
zone of inhibition at 24 µM (Aspergillus niger [2]): 2 mm
zone of inhibition at 32.1 µM (Aspergillus niger [3]): 3 mm
zone of inhibition at 16 µM (Saccharomyces cerevisiae [4]): 2 mm
zone of inhibition at 24 µM (Saccharomyces cerevisiae [5]): 2 mm
zone of inhibition at 32.1 µM (Saccharomyces cerevisiae [6]): 3 mm
Activity [7]: inactive

O=C(CSc1nnc(-c2ccccc2OCc2cn(-c3ccccc3)nn2)n1-c1ccccc1)c1ccc(Cl)cc1
MIC (Staphylococcus aureus): 8.4 µg/mL
MIC (Bacillus subtilis): 4 µg/mL
MIC (Pseudomonas aeruginosa): 7.9 µg/mL
MIC (Escherichia coli): > 45.4 µg/mL
zone of inhibition at 17.2 µM (Aspergillus niger [8]): 2.1 mm
zone of inhibition at 25.9 µM (Aspergillus niger [9]): 3 mm
zone of inhibition at 34.5 µM (Aspergillus niger [10]): 3 mm
zone of inhibition at 17.2 µM (Saccharomyces cerevisiae [11]): 2 mm
zone of inhibition at 25.9 µM (Saccharomyces cerevisiae [12]): 3 mm
zone of inhibition at 34.5 µM (Saccharomyces cerevisiae [13]): 3 mm
Activity [7]: inactive

O=C(CSc1nnc(-c2ccccc2OCc2cn(-c3ccccc3)nn2)n1Cc1ccccc1)c1ccc(Br)cc1
MIC (Staphylococcus aureus): 3.9 µg/mL
MIC (Bacillus subtilis): 4.2 µg/mL
MIC (Pseudomonas aeruginosa): 8.8 µg/mL
MIC (Escherichia coli): 4.5 µg/mL
zone of inhibition at 15.6 µM (Aspergillus niger [14]): 5 mm
zone of inhibition at 23.4 µM (Aspergillus niger [15]): 7.4 mm
zone of inhibition at 31.2 µM (Aspergillus niger [16]): 7.6 mm
zone of inhibition at 15.6 µM (Saccharomyces cerevisiae [17]): 6 mm
zone of inhibition at 23.4 µM (Saccharomyces cerevisiae [18]): 6.5 mm
zone of inhibition at 31.2 µM (Saccharomyces cerevisiae [19]): 7 mm
Activity [7]: inactive
